From ChEMBL document CHEMBL3351368, “Biphenyl-4-carboxylic acid [2-(1H-indol-3-yl)-ethyl]-methylamide (CA224), a nonplanar analogue of fascaplysin, inhibits Cdk4 and tubulin polymerization: evaluation of in vitro and in vivo anticancer activity” (J Med Chem, 2014)
In brackets after ≈: the same amount, converted by molar mass. Activity calls are given as the source filed them. The calls are words filed in the database; no cut-off is given here.

Assays:
MiaPaCa = assay: Effect on p27 level in p53His273 mutant, pRb+ human MiaPaCa cells at IC50 concentration after 48 hrs by Western blot analysis; type: functional
NCI-H1299 = assay: Induction of apoptosis in p53 null, pRb+ human NCI-H1299 cells assessed as fragmented nuclei/distrupted cell membrane after 24 hrs by DAPI staining-based flow cytometry
[1] = Solubility in phosphate buffered saline; type: physicochemical
[2] = Displacement of ethidium bromide from closed circular plasmid DNA (unknown origin) by fluorescence quenching assay
[3] = AUC (0 to infinity) in BALB/c mouse at 1 mg/kg, iv; type: ADME, organism-based; set-up: time infinity, dose 1 mg/kg, route intravenous; details: plasma
Outline: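 BALB/c mice given a single dose of 1.0 mg/kg IV or 10 mg/kg orally; plasma concentration followed over time and pharmacokinetic parameters derived from the time-concentration profile.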

LS174T [4] = assay: Reduction cyclin B1 level in p53+, pRb+ human LS 174T cells at IC50 concentration after 24 hrs by Western blot analysis
NCI-H460 = assay: Induction of apoptosis in p53+, pRb+ human NCI-H460 cells assessed as fragmented nuclei/distrupted cell membrane at 1 to 10 uM by DAPI staining-based flow cytometry; type: functional; details: TDE = time-dependent effect
[5] = Cell cycle arrest in mouse BNL-CL2 cells assessed as accumulation of cells at G2/M phase at IC50 concentration after 48 hrs by flow cytometry (reference value: 23%); type: functional
Outline: (§1)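 Normal (BNL CL2) and SV40 large T-antigen transformed (BNL SV A.8) mouse embryonic hepatic cells were treated at IC50 or IC70 concentration for 48 h. Analysis was by FACS, with apoptosis taken as % cells in the sub-G1 peak. Untreated cells served as control.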

NCI-H358 = assay: Induction of apoptosis in p53 null, […] human NCI-H358 cells assessed as fragmented nuclei/distrupted cell membrane at 1 to 10 uM by DAPI staining-based flow cytometry; details: TDE = time-dependent effect
LS174T [6] = assay: Induction of p21 level in p53+, pRb+ human LS 174T cells at IC50 concentration after 24 hrs by Western blot analysis
[7] = Cell cycle arrest in mouse BNL-SVA.8 cells assessed as accumulation of cells at S phase at IC50 concentration after 48 hrs by flow cytometry (reference value: 23%); type: functional; outline: as §1
LS174T [8] = assay: Reduction Cdk1 level in p53+, pRb+ human LS 174T cells at IC50 concentration after 24 hrs by Western blot analysis

CN(CCc1c[nH]c2ccccc12)C(=O)c1ccc(-c2ccccc2)cc1
Activity (MiaPaCa): inactive | Activity (NCI-H1299): Dose-dependent effect | solubility [1]: 125 µg/mL (≈ 353 µM) | inhibition [2]: inactive | AUC(0-inf) [3]: 189 ng·h/mL | inhibition (LS174T [4]): Active | Activity (NCI-H460): tde | Activity [5]: 54% | Activity (NCI-H358): tde | Activity (LS174T [6]): Active | Activity [7]: 21% | inhibition (LS174T [8]): Active
